From PubChem BioAssay come the findings set out here.

Activity calls are given as the source filed them.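 The calls were made as follows, unless noted: active = viability at or below 30% in both replicate assays; inconclusive = viability at or below 30% in just one of the two assays; inactive = the rest.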

Test [1] is described as follows: Her2 expression decrease, cell viability multiplex – SKBR3 breast tumor cells, AlphaScreen, ATP viability, primary screen (AID 461;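 active = Her2 level under about 52% in both replicate screens, with viability over 70% of control, limit read from the data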;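 as to Her2 level: lower value means less Her2 protein in the cells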;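 as to viability: percent of carrier control wells set as 100% viability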). The settings on record: SKBR3 Her2 protein level, 18-24 h, measured here: SKBR3 viability, ATP luminescence, at 10 µM. On the technique in general: Bead proximity is the source of the signal in Alpha formats.
Test [2] concerns the target Receptor tyrosine-protein kinase erbB-2 (Homo sapiens) (UniProt P04626). The description is as above. As to conditions: 18-24 h, at 10 µM, stronger effect = lower value.
A short description of test [3]: reduced viability of SK-BR-3 breast cancer cells – cell-based, 24 h, human, pilot screen (AID 572;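 active = viability at or below 10% of carrier control in both of two separate runs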;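 also: compound exposure lasted between 18 and 24 h rather than exactly 24 h; 100% = carrier-treated control wells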). As to conditions: SK-BR-3 viability, CellTiter-Glo luminescence, at 10 µM, stronger effect = lower value. For orientation: Cellular ATP, detected with luciferase, serves as a proxy for viable cell number.
Test [4] in a line: HUVEC growth inhibition – cell-based, human, primary screen (AID 575).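 Also: 100% = median of untreated cell wells with 0.1% DMSO on each plate.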 The settings on record: HUVEC proliferation, CellTiter-Glo luminescence, 72 h; at 10 µM; stronger effect = lower value. Put shortly: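 Test system: HUVEC primary cells. Quantity: 1250 endothelial cells in each well. Dosing: single-point 10 µM, DMSO 0.1% final. Incubation: 72 h treatment at 37 °C. Measured by: CTG luminescence. Control set: DMSO cell controls and MePR drug controls. Plate: collagen-coated 384-well format.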

The nature of test [5]: H69AR cell proliferation blockers – human, duplicate replicates, primary screen (AID 580;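 active = viability at or under a set limit in both replicates, limit being median viability minus 3 SD, cut at about 48% in these data, passing the limit was not always enough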;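 also: 100% = mean luminescence of untreated wells and 0% = no signal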). As to conditions: H69AR lung tumor cells viability, ATP luminescence, 72 h; at 10 µM; stronger effect = lower value.
Test [6] in a line: MRP1 drug-resistance reversers in H69AR cells – cell-based, doxorubicin co-treatment, pilot screen (AID 601;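 active = viability loss from added drug above about 55%, and viability with drug at most 40%, in both replicates, limit read from the data, passing the limit was not always enough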). As to conditions: CellTiter-Glo, 72 h, at 10 µM; for differential viability (reversal): stronger effect = higher value.
Test [7] in a line: yeast transport mutant growth inhibition pilot in 384-well plates, post-Golgi transport modulator project (AID 636; in the data active = inhibition above about 31%). As to conditions: absorbance 615 nm, about 18 h, stronger effect = higher value.
Test [8] in a line: growth suppression of yeast trafficking mutant, preliminary HTS, modulators of trafficking downstream of Golgi apparatus project, 1536-format plate, OD 615 nm (AID 637; in the data active = inhibition above about 30%). As to conditions: yeast transport mutant growth, absorbance 615 nm, 18 h; stronger effect = higher value.
[9] abbreviates: H69AR cells + 2 uM doxorubicin, measured here: viability with 2 uM doxorubicin, stronger effect = lower value.
Setting [10] is: H69AR cells, compound alone cytotoxicity.

Chain of Receptor tyrosine-protein kinase erbB-2 (Homo sapiens) (P04626 whole entry, looked up): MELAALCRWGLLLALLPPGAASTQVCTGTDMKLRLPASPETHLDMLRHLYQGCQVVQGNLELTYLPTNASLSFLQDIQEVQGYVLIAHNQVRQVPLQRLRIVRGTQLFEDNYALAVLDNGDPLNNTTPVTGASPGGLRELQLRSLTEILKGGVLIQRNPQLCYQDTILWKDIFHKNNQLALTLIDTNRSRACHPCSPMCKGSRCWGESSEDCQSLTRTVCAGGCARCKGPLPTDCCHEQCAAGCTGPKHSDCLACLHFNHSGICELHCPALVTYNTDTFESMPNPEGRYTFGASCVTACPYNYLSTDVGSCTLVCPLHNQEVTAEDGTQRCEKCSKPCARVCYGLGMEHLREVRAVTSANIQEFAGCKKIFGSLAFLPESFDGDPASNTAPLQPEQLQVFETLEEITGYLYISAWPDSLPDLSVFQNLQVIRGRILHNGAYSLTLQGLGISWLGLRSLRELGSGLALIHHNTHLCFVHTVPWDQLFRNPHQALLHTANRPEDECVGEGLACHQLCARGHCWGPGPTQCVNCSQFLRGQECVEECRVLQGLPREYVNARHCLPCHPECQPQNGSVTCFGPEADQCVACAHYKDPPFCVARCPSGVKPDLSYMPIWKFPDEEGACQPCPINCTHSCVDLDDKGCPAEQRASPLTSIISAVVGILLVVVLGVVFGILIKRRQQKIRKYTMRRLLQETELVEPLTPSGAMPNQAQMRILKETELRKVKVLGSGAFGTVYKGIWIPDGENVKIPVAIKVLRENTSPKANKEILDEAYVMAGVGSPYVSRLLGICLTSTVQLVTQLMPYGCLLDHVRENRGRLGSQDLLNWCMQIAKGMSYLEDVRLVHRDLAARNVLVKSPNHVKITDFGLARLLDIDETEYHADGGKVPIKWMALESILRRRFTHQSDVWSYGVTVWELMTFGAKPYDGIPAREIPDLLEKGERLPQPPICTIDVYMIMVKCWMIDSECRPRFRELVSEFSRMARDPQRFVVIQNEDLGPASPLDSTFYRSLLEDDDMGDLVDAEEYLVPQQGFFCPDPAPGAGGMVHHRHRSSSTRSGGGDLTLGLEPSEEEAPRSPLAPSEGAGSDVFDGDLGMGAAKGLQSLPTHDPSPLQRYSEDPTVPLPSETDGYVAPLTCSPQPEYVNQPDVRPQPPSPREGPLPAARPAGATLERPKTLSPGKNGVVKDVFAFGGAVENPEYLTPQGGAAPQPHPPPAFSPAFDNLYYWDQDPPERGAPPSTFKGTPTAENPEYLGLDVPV

On to `CC1(C)NC(=O)N(CNc2cc(Cl)ccc2Cl)C1=O`, for which the viability was 104% in test [1]; 104% (inactive) in test [3]; 85.7% (inactive) in test [4]; 96.4% (inactive) in test [5]; 95.5% in test [6] (setting [9]); 96.4% in test [6] (setting [10]). In test [2], the Her2 level was 87.5% (inactive). Also, the differential viability (reversal) in test [6] (H69AR cells + 2 uM doxorubicin) is 0.94% (inactive). Besides, the figures for the inhibition in test [7] and in test [8] were -3.55% (inactive) and -1.82% (inactive), respectively.

Regarding `CCOC(=O)c1sc(C)c2c(=O)n(CC)nnc12`, the viability in test [1] was 94%; in test [3], 94% (inactive); in test [4], 98.3% (inactive); in test [5], 103% (inactive); in test [6] (setting [9]), 102%; in test [6] (setting [10]) it was 103%. In test [2], the Her2 level is 111% (inactive). For the same compound, the differential viability (reversal) in test [6] (H69AR cells + 2 uM doxorubicin) is 1.48% (inactive). In addition, the results for the inhibition in test [7] and in test [8] were -4% (inactive) and -9.52% (inactive), respectively.

As to `COc1ccc(S(=O)(=O)N2CCSC2c2ccccc2)cc1` (stereo not given), the viability in test [1] was 82%; in test [3] it was 82% (inactive); in test [4], 79.9% (inactive); in test [5], 76.9% (inactive); in test [6] (setting [9]), 90.7%; in test [6] (setting [10]), 76.9%. The Her2 level in test [2] is 90.5% (inactive). Also, in test [6] (H69AR cells + 2 uM doxorubicin), the differential viability (reversal) is -13.8% (inactive). Moreover, the inhibition in test [7] is -2.7% (inactive); in test [8] it was -2.95% (inactive).

As to `Cc1nn(-c2ccccc2)c2sc(C(=O)N3CCOCC3)cc12`, the viability in test [1] was 88.5%; in test [3], 88.5% (inactive); in test [4] it was 71.9% (inactive); in test [5], 87.3% (inactive); in test [6] (setting [9]), 89.6%; in test [6] (setting [10]), 87.3%. Also, the Her2 level in test [2] was 84.5% (inactive). Besides, the differential viability (reversal) in test [6] (H69AR cells + 2 uM doxorubicin) is -2.3% (inactive). For the same compound, the inhibition was -6% (inactive) in test [7] and -0.48% (inactive) in test [8].

`COc1ccc(-n2c(Cc3cccn3C)nnc2SCC(=O)Nc2cccc(C)c2C)cc1`: the viability is 88.5% in test [1]; 88.5% (inactive) in test [3]; 91.4% (inactive) in test [4]; 93.8% (inactive) in test [5]; 96.7% in test [6] (setting [9]); 93.8% in test [6] (setting [10]). Also, the Her2 level in test [2] is 97% (inactive). Also, in test [6] (H69AR cells + 2 uM doxorubicin), the differential viability (reversal) was -2.92% (inactive). For the same compound, the results for the inhibition in test [7] and in test [8] were -0.64% (inactive) and -6.67% (inactive), respectively.

In the case of `CCn1c(CC(=O)Nc2cccc(OC)c2)nnc1SCC(=O)Nc1nccs1`, the viability is 98% in test [1]; 98% (inactive) in test [3]; 94.5% (inactive) in test [4]; 101% (inactive) in test [5]; 97% in test [6] (setting [9]); 101% in test [6] (setting [10]). In test [2], the Her2 level was 102% (inactive). Also, the differential viability (reversal) in test [6] (H69AR cells + 2 uM doxorubicin) is 4.37% (inactive). For the same compound, the inhibition is -7.6% (inactive) in test [7] and -2.26% (inactive) in test [8].

On to `COc1ccc(-n2c(COc3cccc(C)c3)nnc2SCC(=O)NCc2ccco2)cc1`, for which the viability in test [1] is 126%; in test [3], 126% (inactive); in test [4], 84.4% (inactive); in test [5], 85.4% (inactive); in test [6] (setting [9]) it was 95.7%; in test [6] (setting [10]) it was 85.4%. Also, in test [2], the Her2 level is 91% (inactive). The differential viability (reversal) in test [6] (H69AR cells + 2 uM doxorubicin) was -10.3% (inactive). Also, the inhibition was -2.84% (inactive) in test [7] and -1.43% (inactive) in test [8].

In the case of `CC1C(c2ccccc2)N(C)CCC12NC(=O)NC2=O` (stereo not given), the viability was 89% in test [1]; 89% (inactive) in test [3]; 96.9% (inactive) in test [4]; 98.2% (inactive) in test [5]; 85.2% in test [6] (setting [9]); 98.2% in test [6] (setting [10]). Also, the Her2 level in test [2] is 95.5% (inactive). In addition, the differential viability (reversal) in test [6] (H69AR cells + 2 uM doxorubicin) was 13% (inactive). Moreover, the values for the inhibition in test [7] and in test [8] were -5.33% (inactive) and -9.02% (inactive), respectively.

For the compound `CCOP(=O)(c1ccc(N(C)C)cc1)C(O)c1cc(OC)c(OC)c(OC)c1` (stereo not given), the viability in test [1] is 76.5%; in test [3] it was 76.5% (inactive); in test [4], 80.6% (inactive); in test [5], 87.4% (inactive); in test [6] (setting [9]) it was 87.4%; in test [6] (setting [10]), 87.4%. For the same compound, the Her2 level in test [2] is 80% (inactive). In addition, the differential viability (reversal) in test [6] (H69AR cells + 2 uM doxorubicin) is -0.05% (inactive). In addition, the results for the inhibition in test [7] and in test [8] were -3.68% (inactive) and -2.38% (inactive), respectively.

As to `Nc1ncnc2nc(SCCN3CCCCC3)[nH]c12`, the viability in test [1] was 119%; in test [3], 119% (inactive); in test [4], 102% (inactive); in test [5], 100% (inactive); in test [6] (setting [9]), 97.3%; in test [6] (setting [10]) it was 100%. Also, the Her2 level in test [2] was 88% (inactive). Also, the differential viability (reversal) in test [6] (H69AR cells + 2 uM doxorubicin) was 3.13% (inactive). The inhibition in test [7] is 3.29% (inactive); in test [8], -5.32% (inactive).

For the compound `CC1Cc2ccccc2N1S(=O)(=O)c1cccc(C(=O)OCC(=O)NC2CCS(=O)(=O)C2)c1` (stereo not given), the viability in test [1] was 88%; in test [3] it was 88% (inactive); in test [4], 89.1% (inactive); in test [5], 97.2% (inactive); in test [6] (setting [9]) it was 84.9%; in test [6] (setting [10]), 97.2%. In addition, the Her2 level in test [2] is 82.5% (inactive). The differential viability (reversal) in test [6] (H69AR cells + 2 uM doxorubicin) was 12.3% (inactive). Besides, the inhibition in test [7] was -6.4% (inactive); in test [8], -3.61% (inactive).

Take `Cn1c(=O)[nH]c2cc3ccccc3cc21`: the viability in test [1] was 118%; in test [3], 118% (inactive); in test [4], 26.6% (active); in test [5], 95.6% (inactive); in test [6] (setting [9]), 79.1%; in test [6] (setting [10]), 95.6%. Moreover, the Her2 level in test [2] was 94% (inactive). In addition, the differential viability (reversal) in test [6] (H69AR cells + 2 uM doxorubicin) was 16.5% (inactive). Besides, the figures for the inhibition in test [7] and in test [8] were -6.05% (inactive) and -0.73% (inactive), respectively.

On to `Cc1cc(C)n(-c2ccc(C(=O)Oc3ccc4c(c3)OCO4)cc2)n1`, for which the viability in test [1] is 80%; in test [3] it was 80% (inactive); in test [4], 92.3% (inactive); in test [5], 90.7% (inactive); in test [6] (setting [9]), 88%; in test [6] (setting [10]) it was 90.7%. In test [2], the Her2 level is 83.5% (inactive). In test [6] (H69AR cells + 2 uM doxorubicin), the differential viability (reversal) is 2.71% (inactive). Moreover, the inhibition in test [7] was -4.13% (inactive); in test [8], -1.11% (inactive).

For `COc1ccc2nc(CC(C)(C)CC(=O)O)c[n+]([O-])c2c1`, the viability in test [1] was 109%; in test [3], 109% (inactive); in test [4] it was 106% (inactive); in test [5] it was 99.2% (inactive); in test [6] (setting [9]) it was 89.6%; in test [6] (setting [10]), 99.2%. In addition, the Her2 level in test [2] is 95.5% (inactive). Besides, the differential viability (reversal) in test [6] (H69AR cells + 2 uM doxorubicin) is 9.58% (inactive). In addition, the inhibition in test [7] is -2.7% (inactive); in test [8], 5.08% (inactive).

In general, viability refers to a read-out of living cells in per cent, often relative to untreated cells. For orientation: inhibition means the change of the read-out against control, counted positive when it falls.
